Data set [1] addresses Calcium/calmodulin-dependent protein kinase type IV (Homo sapiens) (UniProt Q16566). Kind of data set: Binding affinity to wild-type human partial length CAMK4 (A22 to A322 residues) expressed in bacterial expression system assessed as residual binding level at 1 uM by Kinomescan method relative to control.
Data set [2] deals with Cyclin-dependent kinase 19 (Homo sapiens) (UniProt Q9BWU1). Briefly: Binding affinity to wild-type human partial length CDK11 (M1 to N360 residues) expressed in bacterial expression system assessed as residual binding level at 1 uM by Kinomescan method relative to control.
The target of data set [3] is Serine/threonine-protein kinase DCLK2 (Homo sapiens) (UniProt Q8N568). Kind of data set: Binding affinity to wild-type human partial length DCAMKL2 (K273 to V664 residues) expressed in bacterial expression system assessed as residual binding level at 1 uM by Kinomescan method relative to control.
Data set [4] deals with Phosphatidylinositol 4,5-bisphosphate 3-kinase catalytic subunit alpha isoform (Homo sapiens), P42336 [I800L]. Briefly: Binding affinity to human partial length PIK3CA I800L mutant (R108 to N1068 residues) expressed in mammalian expression system assessed as residual binding level at 1 uM by Kinomescan method relative to control.
Data set [5] has as its system Mast/stem cell growth factor receptor Kit (Homo sapiens), P10721 [UNDEFINED MUTATION]. Briefly: Binding affinity to human partial length KIT V559D/V654 double mutant (Y545 to D952 residues) expressed in bacterial expression system assessed as residual binding level at 1 uM by Kinomescan method relative to control. A digest of the protocol:
(§1)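 Kinome-wide selectivity panel run by the KINOMEscan method, with the test compound at a single concentration of 1 μM. Wild-type and mutant kinases were profiled in the same screen.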

In data set [6] the target is Serine/threonine-protein kinase RIO2 (Homo sapiens) (UniProt Q9BVS4). Kind of data set: Binding affinity to wild-type human partial length RIOK2 (M1 to D313 residues) expressed in mammalian expression system assessed as residual binding level at 1 uM by Kinomescan method relative to control.
Chain of Serine/threonine-protein kinase RIO2 (Homo sapiens) (Q9BVS4 whole entry, looked up, the tested form may be a part): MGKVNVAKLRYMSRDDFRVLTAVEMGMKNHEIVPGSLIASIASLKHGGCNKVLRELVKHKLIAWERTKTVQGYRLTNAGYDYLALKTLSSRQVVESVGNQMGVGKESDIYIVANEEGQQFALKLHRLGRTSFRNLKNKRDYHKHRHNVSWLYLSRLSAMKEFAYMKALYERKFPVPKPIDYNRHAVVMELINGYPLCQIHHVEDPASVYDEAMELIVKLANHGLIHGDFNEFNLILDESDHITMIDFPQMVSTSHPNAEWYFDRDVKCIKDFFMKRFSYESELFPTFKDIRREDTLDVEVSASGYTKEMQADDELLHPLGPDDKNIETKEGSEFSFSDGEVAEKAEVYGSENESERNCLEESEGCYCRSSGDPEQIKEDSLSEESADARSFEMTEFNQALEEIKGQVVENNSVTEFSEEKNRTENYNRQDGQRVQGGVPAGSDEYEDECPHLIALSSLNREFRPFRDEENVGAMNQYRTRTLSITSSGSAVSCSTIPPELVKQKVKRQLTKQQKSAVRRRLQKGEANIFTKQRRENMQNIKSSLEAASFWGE
The test system of data set [7] is Mast/stem cell growth factor receptor Kit (Homo sapiens), P10721 [A829P]. Kind of data set: Binding affinity to human partial length KIT A829P mutant (I571 to D952 residues) expressed in mammalian expression system assessed as residual binding level at 1 uM by Kinomescan method relative to control. In a few lines: as §1
In data set [8] the target is Cyclin-dependent kinase-like 5 (Homo sapiens) (UniProt O76039). Kind of data set: Binding affinity to wild-type human partial length CDKL5 (M1 to S337 residues) expressed in mammalian expression system assessed as residual binding level at 1 uM by Kinomescan method relative to control.
Chain of Cyclin-dependent kinase-like 5 (Homo sapiens) (O76039 whole entry, the tested form may be a part): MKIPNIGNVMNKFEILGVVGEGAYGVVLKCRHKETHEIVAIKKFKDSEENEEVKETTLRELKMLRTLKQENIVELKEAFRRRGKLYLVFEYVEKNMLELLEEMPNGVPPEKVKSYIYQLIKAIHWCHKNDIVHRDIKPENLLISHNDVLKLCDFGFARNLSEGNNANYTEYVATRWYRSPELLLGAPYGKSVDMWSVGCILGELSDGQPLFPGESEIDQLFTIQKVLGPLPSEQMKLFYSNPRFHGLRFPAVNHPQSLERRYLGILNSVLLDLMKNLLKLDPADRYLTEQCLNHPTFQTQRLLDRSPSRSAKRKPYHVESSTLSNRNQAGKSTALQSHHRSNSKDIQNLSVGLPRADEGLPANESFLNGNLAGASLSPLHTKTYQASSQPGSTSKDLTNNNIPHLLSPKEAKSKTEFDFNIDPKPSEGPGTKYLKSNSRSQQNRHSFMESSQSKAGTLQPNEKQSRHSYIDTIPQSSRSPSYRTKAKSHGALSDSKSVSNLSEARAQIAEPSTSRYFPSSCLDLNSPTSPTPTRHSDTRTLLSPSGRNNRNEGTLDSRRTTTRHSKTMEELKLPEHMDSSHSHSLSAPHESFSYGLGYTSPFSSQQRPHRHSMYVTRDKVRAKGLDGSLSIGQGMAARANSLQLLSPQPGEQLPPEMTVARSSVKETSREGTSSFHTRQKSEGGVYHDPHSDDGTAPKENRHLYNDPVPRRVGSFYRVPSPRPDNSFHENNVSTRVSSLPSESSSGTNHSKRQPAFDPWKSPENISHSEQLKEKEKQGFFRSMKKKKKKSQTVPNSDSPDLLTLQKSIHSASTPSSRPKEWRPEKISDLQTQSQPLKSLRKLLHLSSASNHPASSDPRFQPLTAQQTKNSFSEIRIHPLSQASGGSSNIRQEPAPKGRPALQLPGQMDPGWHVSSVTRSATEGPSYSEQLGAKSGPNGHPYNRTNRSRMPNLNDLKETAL
The target in data set [9] is Dual specificity testis-specific protein kinase 1 (Homo sapiens) (UniProt Q15569). Kind of data set: Binding affinity to wild-type human full length TESK1 (R37 to S626 residues) expressed in bacterial expression system assessed as residual binding level at 1 uM by Kinomescan method relative to control.
Chain of Dual specificity testis-specific protein kinase 1 (Homo sapiens) (Q15569 whole entry, looked up, the tested form may be a part): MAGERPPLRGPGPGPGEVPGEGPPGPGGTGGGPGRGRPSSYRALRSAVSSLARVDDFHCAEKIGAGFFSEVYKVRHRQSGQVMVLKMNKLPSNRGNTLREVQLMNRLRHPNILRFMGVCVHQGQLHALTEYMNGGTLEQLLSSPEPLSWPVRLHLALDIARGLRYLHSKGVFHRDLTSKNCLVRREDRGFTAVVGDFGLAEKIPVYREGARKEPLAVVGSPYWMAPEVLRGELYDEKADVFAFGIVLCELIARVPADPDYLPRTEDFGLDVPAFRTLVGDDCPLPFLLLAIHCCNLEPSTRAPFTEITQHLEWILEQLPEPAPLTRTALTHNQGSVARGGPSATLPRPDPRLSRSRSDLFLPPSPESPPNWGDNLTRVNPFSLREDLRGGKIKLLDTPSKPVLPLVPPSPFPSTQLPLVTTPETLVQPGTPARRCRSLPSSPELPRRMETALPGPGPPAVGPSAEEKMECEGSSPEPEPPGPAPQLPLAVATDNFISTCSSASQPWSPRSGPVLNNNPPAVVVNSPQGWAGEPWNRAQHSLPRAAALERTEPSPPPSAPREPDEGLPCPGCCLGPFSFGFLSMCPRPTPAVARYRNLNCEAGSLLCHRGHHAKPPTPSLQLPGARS
Data set [10] addresses Serine/threonine-protein kinase SBK1 (Homo sapiens) (UniProt Q52WX2). Kind of data set: Binding affinity to wild-type human partial length SBK1 (P23 to P348 residues) expressed in mammalian expression system assessed as residual binding level at 1 uM by Kinomescan method relative to control.
The target in data set [11] is Serine/threonine-protein kinase PLK1 (Homo sapiens) (UniProt P53350). Kind of data set: Binding affinity to wild-type human partial length PLK1 (A33 to F325 residues) expressed in mammalian expression system assessed as residual binding level at 1 uM by Kinomescan method relative to control.
In data set [12] the target is cAMP-dependent protein kinase catalytic subunit beta (Homo sapiens) (UniProt P22694). Briefly: Binding affinity to wild-type human full length PKAC-beta (M1 to F351 residues) expressed in bacterial expression system assessed as residual binding level at 1 uM by Kinomescan method relative to control. In a few lines:
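Single-point kinome-wide KINOMEscan binding panel, test compound at 1 μM, run by the provider's standard protocol.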

For data set [13], the target named is Interleukin-1 receptor-associated kinase 1 (Homo sapiens) (UniProt P51617). Briefly: Binding affinity to wild-type human partial length IRAK1 (R194 to S712 residues) expressed in mammalian expression system assessed as residual binding level at 1 uM by Kinomescan method relative to control.
In data set [14] the target is Cyclin-dependent kinase 4/cyclin D1 (Homo sapiens) (UniProt P11802+P24385). Kind of data set: Binding affinity to wild-type human full length CDK4/cyclinD1 (M1 to E303 residues) expressed in mammalian expression system assessed as residual binding level at 1 uM by Kinomescan method relative to control.
Data set [15] concerns the target Serine/threonine-protein kinase BRSK2 (Homo sapiens) (UniProt Q8IWQ3). Kind of data set: Binding affinity to wild-type human full length BRSK2 (M1 to L674 residues) expressed in bacterial expression system assessed as residual binding level at 1 uM by Kinomescan method relative to control.
The target in data set [16] is G protein-coupled receptor kinase 4 (Homo sapiens) (UniProt P32298). Kind of data set: Binding affinity to wild-type human full length GRK4 (M1 to C578 residues) expressed in bacterial expression system assessed as residual binding level at 1 uM by Kinomescan method relative to control.
Chain of G protein-coupled receptor kinase 4 (Homo sapiens) (P32298 whole entry, looked up, the tested form may be a part): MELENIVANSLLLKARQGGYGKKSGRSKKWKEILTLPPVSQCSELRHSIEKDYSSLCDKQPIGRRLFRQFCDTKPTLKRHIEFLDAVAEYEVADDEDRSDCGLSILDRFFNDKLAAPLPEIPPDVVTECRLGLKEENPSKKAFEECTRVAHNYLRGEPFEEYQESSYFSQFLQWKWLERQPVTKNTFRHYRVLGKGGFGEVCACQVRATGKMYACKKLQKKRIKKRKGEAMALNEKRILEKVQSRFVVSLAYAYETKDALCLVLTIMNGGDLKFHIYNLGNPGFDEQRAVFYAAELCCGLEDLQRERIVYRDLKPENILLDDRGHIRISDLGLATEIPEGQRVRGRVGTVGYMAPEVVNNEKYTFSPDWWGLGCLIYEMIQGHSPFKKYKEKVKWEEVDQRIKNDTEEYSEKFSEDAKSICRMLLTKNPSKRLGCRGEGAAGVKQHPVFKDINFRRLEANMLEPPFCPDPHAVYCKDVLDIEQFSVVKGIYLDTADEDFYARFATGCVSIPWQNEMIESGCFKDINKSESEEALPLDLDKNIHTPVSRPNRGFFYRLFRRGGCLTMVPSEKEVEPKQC
Data set [17] in a line: Drug uptake in mouse lung at 2 mg/kg, iv after 2 hrs. Conditions: read-out: Drug uptake. Format: ADME, organism-based.
For data set [18], the target named is Serine/threonine-protein kinase 10 (Homo sapiens) (UniProt O94804). Briefly: Binding affinity to wild-type human partial length LOK (E16 to V314 residues) expressed in bacterial expression system assessed as residual binding level at 1 uM by Kinomescan method relative to control.
Data set [19] addresses Mitogen-activated protein kinase kinase kinase 4 (Homo sapiens) (UniProt Q9Y6R4). Briefly: Binding affinity to wild-type human partial length MAP3K4 (G1319 to E1608 residues) expressed in bacterial expression system assessed as residual binding level at 1 uM by Kinomescan method relative to control.
Data set [20] addresses Calcium/calmodulin-dependent protein kinase type II subunit alpha (Homo sapiens) (UniProt Q9UQM7). Briefly: Binding affinity to wild-type human partial length CAMK2A (M1 to K328 residues) expressed in bacterial expression system assessed as residual binding level at 1 uM by Kinomescan method relative to control.
Data set [21] addresses Epidermal growth factor receptor (Homo sapiens) (UniProt P00533). Briefly: Binding affinity to wild-type human partial length EGFR (R669 to V1011 residues) expressed in bacterial expression system assessed as residual binding level at 1 uM by Kinomescan method relative to control.
In data set [22] the target is Tyrosine-protein kinase receptor UFO (Homo sapiens) (UniProt P30530). Briefly: Binding affinity to wild-type human partial length AXL (R497 to Y821 residues) expressed in bacterial expression system assessed as residual binding level at 1 uM by Kinomescan method relative to control.
Chain of Tyrosine-protein kinase receptor UFO (Homo sapiens) (P30530 whole entry, the tested form may be a part): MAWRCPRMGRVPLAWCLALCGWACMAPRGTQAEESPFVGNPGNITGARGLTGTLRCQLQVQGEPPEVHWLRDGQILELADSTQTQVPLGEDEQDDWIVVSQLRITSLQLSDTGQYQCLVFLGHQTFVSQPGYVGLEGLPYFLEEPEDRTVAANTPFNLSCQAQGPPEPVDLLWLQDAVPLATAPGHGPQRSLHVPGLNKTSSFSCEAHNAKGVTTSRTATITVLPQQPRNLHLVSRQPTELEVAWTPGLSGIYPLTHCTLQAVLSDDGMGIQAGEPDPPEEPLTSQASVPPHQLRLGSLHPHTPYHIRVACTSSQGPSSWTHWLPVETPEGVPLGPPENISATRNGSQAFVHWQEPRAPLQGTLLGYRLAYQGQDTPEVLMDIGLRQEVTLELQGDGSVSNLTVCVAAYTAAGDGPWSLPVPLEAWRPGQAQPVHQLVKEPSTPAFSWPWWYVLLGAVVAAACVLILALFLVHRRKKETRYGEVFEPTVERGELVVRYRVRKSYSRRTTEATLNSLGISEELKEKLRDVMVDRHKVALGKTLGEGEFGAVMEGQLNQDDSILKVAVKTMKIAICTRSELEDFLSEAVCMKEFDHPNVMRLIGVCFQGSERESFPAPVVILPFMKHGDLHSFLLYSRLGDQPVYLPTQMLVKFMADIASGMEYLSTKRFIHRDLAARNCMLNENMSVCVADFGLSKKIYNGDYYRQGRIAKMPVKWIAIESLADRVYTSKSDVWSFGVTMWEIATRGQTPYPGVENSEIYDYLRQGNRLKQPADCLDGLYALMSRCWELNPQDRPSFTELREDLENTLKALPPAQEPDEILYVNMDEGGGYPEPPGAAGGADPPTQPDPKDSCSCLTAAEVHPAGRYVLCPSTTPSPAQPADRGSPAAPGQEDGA
In data set [23] the target is Tyrosine-protein kinase ITK/TSK (Homo sapiens) (UniProt Q08881). Briefly: Binding affinity to wild-type human partial length ITK (R335 to L620 residues) expressed in bacterial expression system assessed as residual binding level at 1 uM by Kinomescan method relative to control.
The target in data set [24] is Myosin-IIIb (Homo sapiens) (UniProt Q8WXR4). Briefly: Binding affinity to wild-type human partial length MYO3B (M1 to D357 residues) expressed in bacterial expression system assessed as residual binding level at 1 uM by Kinomescan method relative to control.

From ChEMBL document CHEMBL4382192, “Discovery of a potent dual ALK and EGFR T790M inhibitor” (Eur J Med Chem, 2017) come the findings set out here.

Chain of Calcium/calmodulin-dependent protein kinase type II subunit alpha (Homo sapiens) (Q9UQM7 whole entry, the tested form may be a part): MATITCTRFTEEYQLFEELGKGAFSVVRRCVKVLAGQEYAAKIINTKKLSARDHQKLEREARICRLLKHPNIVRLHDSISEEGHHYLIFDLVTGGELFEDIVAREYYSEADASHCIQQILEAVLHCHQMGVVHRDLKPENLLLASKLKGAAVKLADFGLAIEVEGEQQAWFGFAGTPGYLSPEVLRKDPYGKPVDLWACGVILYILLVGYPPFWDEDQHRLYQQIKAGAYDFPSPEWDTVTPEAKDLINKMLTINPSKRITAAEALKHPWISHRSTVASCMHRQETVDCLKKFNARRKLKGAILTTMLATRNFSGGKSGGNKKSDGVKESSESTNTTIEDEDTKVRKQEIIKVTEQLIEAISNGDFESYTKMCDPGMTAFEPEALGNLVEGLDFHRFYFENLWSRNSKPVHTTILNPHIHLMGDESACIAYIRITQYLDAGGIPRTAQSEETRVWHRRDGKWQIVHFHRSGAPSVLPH
Chain of Serine/threonine-protein kinase BRSK2 (Homo sapiens) (Q8IWQ3 whole entry, the tested form may be a part): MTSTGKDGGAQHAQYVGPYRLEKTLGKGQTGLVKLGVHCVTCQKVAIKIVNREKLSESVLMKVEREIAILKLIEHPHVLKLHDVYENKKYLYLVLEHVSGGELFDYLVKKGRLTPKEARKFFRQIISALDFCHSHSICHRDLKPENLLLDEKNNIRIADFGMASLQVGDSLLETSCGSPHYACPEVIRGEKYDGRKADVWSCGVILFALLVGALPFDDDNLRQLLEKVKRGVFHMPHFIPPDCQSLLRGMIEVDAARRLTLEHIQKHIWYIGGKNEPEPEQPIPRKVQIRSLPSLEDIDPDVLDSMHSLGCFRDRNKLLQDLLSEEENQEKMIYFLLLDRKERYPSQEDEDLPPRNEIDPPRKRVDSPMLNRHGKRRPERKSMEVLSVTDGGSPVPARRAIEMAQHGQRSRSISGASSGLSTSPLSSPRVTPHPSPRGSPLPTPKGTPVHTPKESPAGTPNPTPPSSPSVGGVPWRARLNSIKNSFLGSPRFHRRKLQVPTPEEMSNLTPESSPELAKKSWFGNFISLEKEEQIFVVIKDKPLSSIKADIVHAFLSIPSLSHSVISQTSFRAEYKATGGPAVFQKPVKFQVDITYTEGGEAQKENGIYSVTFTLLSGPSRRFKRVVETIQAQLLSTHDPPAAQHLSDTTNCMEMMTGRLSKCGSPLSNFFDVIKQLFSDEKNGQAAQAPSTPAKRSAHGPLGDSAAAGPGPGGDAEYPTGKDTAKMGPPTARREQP

As for `C=CC(=O)Nc1cc(Nc2ncc(Cl)c(Nc3ccccc3S(=O)(=O)C(C)C)n2)c(OC)cc1N(C)CCN(C)C`, the Activity in data set [1] came out at 9.4%; in data set [2], 86%; in [3], 14%; in data set [4] it was 81%; in [5] it was 57%; in data set [6] it was 93%. The Activity stood at 45% in [7]; 91% in data set [8]; 91% in data set [9]; 1.9% in data set [10]; 83% in [11]; 99% in data set [12]. The Activity amounted to 21% in [13]; 94% in [14]; 49% in [15]; 91% in data set [16]; 0% in data set [18]; 67% in data set [19]. The Activity is 18% in data set [20]; 0% in data set [21]; 10% in [22]; 0.1% in data set [23]; 1.8% in data set [24]. The concentration at 2 h in data set [17] turned out to be 2360 nM.
